pIC50: −log10 of the molar value.
Experiments:
[1] = molecular target: T1, Tyrosine-protein kinase JAK3 (Homo sapiens) (UniProt P52333); test: Inhibition of JAK3 at 1 uM
T1 sequence (whole entry): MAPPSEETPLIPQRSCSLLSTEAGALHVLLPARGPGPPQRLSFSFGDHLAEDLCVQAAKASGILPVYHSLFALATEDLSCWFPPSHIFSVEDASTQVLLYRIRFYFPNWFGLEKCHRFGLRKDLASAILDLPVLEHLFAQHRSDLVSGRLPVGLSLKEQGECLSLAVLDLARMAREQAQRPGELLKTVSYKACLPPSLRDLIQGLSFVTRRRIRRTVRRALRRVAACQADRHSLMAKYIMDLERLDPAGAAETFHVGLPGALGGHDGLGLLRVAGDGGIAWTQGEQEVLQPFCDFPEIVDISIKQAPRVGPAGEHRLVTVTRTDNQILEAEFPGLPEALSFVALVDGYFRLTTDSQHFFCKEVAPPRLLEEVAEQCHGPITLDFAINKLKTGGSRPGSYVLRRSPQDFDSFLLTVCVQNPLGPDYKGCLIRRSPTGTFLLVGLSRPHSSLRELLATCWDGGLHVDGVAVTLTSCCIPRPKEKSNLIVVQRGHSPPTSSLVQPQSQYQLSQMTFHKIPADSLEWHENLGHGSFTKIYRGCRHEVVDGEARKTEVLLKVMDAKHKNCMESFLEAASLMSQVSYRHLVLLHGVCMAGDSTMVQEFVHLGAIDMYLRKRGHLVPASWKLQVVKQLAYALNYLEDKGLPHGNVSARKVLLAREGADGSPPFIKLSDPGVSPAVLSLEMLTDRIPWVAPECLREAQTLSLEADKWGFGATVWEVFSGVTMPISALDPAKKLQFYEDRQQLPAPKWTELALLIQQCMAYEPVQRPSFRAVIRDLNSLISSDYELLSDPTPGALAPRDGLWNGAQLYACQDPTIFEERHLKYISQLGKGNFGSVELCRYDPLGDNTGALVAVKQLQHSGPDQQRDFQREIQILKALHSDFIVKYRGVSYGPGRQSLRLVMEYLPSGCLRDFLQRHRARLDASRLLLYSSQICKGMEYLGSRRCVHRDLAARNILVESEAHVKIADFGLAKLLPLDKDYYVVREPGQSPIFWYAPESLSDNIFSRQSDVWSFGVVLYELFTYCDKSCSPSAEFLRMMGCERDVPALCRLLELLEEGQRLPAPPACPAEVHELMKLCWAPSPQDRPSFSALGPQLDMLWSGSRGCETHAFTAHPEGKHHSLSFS
Procedure, shortened: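 Each selected inhibitor was tested at two concentrations, 0.1 and 1.0 micromolar. Values are reported as inhibition at each concentration.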

[2] = molecular target: MAP kinase-activated protein kinase 2 (Homo sapiens) (UniProt P49137); test: Inhibition of MAPKAP-K2 at 1 uM
cells = details: Homo sapiens, T-cell
[3] = molecular target: T2, Serine/threonine-protein kinase D2 (Homo sapiens) (UniProt Q9BZL6); test: Inhibition of PKD2 at 1 uM; values are per cent of control
T2 sequence (whole entry): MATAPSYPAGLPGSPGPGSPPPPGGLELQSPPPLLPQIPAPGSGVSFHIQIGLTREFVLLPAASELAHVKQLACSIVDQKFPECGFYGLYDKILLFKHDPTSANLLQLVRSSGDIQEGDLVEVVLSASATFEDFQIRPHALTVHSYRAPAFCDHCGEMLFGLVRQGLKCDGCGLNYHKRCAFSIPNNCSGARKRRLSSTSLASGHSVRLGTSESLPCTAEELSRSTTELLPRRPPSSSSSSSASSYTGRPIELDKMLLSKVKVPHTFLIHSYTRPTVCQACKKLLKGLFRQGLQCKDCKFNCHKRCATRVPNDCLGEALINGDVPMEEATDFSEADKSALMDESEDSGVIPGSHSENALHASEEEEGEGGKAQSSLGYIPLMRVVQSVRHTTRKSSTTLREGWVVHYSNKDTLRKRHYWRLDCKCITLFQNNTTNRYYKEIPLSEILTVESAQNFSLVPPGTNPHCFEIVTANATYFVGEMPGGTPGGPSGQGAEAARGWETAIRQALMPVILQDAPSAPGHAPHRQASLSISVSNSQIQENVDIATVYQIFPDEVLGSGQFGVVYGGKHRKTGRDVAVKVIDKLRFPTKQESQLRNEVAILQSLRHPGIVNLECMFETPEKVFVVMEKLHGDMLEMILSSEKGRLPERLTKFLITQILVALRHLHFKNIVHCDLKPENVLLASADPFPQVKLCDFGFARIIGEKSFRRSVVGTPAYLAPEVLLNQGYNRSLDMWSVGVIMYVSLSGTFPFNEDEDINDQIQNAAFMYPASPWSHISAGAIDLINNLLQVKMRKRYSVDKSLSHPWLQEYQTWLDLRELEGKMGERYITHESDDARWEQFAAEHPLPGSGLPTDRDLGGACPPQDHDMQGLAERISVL

[4] = molecular target: Serine/threonine-protein kinase MARK1 (Homo sapiens) (UniProt Q9P0L2); test: Inhibition of MARK1 at 1 uM; values are per cent of control
[5] = molecular target: Angiopoietin-1 receptor (Homo sapiens) (UniProt Q02763); test: Inhibition of Tie2 at 0.1 uM; values are per cent of control
[6] = molecular target: RAC-alpha serine/threonine-protein kinase (Homo sapiens) (UniProt P31749); test: Inhibition of PKBalpha at 1 uM; values are per cent of control
[7] = molecular target: T3, Dual specificity mitogen-activated protein kinase kinase 7 (Homo sapiens) (UniProt O14733); test: Inhibition of MKK7beta at 0.1 uM; values are per cent of control
T3 sequence (whole entry): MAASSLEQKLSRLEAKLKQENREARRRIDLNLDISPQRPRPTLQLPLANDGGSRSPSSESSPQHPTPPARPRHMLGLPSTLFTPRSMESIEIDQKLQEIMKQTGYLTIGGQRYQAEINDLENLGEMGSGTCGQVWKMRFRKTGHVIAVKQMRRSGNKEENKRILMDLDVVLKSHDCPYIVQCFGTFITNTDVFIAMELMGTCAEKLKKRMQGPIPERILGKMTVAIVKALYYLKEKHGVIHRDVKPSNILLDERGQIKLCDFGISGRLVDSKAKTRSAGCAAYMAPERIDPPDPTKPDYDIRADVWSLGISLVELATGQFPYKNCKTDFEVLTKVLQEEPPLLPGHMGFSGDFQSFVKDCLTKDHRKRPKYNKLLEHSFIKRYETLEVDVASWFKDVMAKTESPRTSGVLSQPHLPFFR

[8] = molecular target: CDK6/cyclin D3 (Homo sapiens) (UniProt P30281+Q00534); test: Inhibition of CDK6/cyclin D3 at 1 uM; values are per cent of control

Chain of RAC-alpha serine/threonine-protein kinase (Homo sapiens) (P31749 whole entry): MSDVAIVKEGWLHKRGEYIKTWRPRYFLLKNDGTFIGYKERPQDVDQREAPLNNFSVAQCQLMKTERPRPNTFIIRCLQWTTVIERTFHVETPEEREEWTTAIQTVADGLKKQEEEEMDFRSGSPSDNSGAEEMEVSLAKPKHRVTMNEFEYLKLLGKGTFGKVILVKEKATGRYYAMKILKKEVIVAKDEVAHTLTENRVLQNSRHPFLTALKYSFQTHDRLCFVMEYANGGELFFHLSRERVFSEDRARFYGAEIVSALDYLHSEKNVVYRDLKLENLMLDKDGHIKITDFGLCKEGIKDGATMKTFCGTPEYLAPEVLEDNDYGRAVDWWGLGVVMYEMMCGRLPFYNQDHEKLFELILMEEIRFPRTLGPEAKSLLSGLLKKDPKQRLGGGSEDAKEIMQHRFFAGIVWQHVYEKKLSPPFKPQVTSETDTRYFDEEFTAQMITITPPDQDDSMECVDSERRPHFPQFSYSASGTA
Chain of Angiopoietin-1 receptor (Homo sapiens) (Q02763 whole entry): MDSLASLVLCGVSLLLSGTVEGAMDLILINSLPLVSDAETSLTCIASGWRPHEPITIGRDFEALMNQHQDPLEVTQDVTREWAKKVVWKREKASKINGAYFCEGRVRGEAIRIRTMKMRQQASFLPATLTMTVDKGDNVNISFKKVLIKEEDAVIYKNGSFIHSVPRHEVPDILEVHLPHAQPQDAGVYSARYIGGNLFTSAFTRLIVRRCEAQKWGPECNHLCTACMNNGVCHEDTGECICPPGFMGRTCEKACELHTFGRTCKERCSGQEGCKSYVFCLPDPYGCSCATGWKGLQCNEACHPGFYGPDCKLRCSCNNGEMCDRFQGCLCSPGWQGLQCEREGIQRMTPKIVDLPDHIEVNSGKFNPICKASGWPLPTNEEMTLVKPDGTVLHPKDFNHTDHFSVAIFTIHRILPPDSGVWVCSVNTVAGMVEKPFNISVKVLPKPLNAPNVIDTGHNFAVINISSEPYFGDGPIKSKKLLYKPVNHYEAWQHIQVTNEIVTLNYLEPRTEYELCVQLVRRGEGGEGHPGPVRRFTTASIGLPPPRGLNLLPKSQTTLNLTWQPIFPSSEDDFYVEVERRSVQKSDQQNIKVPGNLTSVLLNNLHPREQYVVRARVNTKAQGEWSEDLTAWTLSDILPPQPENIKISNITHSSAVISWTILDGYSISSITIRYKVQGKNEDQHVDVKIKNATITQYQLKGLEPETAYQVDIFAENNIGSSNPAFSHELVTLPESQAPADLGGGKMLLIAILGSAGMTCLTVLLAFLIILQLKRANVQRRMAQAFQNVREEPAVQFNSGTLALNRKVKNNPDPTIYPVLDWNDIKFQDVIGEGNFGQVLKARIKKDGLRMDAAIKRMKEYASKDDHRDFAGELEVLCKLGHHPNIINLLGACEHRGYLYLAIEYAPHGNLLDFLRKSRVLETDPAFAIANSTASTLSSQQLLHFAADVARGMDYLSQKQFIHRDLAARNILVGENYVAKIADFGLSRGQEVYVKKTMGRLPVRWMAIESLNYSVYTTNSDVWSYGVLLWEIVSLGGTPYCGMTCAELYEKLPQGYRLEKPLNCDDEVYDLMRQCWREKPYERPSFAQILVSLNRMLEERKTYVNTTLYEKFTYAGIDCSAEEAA
Chain of MAP kinase-activated protein kinase 2 (Homo sapiens) (P49137 whole entry, looked up): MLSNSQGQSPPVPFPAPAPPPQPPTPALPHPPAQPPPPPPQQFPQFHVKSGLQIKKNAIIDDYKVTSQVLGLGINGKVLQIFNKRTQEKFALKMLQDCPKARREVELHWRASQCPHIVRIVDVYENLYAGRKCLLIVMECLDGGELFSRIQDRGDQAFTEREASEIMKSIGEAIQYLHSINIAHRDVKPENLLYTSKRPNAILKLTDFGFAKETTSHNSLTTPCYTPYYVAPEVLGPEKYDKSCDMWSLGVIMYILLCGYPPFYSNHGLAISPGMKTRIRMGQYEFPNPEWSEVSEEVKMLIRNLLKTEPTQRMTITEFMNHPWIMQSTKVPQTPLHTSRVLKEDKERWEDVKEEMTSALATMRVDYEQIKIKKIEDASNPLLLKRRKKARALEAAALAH
Chain of Serine/threonine-protein kinase MARK1 (Homo sapiens) (Q9P0L2 whole entry, looked up): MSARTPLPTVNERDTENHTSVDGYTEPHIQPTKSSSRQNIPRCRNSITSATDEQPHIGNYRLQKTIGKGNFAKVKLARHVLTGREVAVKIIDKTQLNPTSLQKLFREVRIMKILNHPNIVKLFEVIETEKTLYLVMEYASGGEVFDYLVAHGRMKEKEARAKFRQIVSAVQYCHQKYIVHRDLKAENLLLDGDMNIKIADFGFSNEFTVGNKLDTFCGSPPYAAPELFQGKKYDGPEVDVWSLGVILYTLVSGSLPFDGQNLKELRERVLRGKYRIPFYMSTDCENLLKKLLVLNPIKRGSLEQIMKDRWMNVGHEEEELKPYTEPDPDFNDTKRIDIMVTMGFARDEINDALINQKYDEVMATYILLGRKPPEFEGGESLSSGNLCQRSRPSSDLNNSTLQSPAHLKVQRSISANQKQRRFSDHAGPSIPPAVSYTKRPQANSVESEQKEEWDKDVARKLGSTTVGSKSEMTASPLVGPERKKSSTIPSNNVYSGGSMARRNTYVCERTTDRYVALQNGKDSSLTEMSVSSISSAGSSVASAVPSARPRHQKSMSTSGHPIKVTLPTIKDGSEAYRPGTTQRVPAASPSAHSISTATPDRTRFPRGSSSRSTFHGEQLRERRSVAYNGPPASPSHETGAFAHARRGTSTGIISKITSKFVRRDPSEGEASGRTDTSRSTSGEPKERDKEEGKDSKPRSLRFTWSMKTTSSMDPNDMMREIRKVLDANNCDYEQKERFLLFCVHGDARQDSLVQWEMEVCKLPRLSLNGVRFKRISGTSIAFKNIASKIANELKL

| inhibition [1] | inhibition [2] | pIC50 (cells) | residual activity [3] | residual activity [4] | residual activity [5] | residual activity [6] | residual activity [7] | residual activity [8] | Structure (SMILES) |
| --- | --- | --- | --- | --- | --- | --- | --- | --- | --- |
| 5% | 93% | 6.30 | 80% | 21% | 83% | 86% | 103% | 46% | Cc1ccc2cc(-c3n[nH]c4ccc(NC5CCN(Cc6ccccc6)CC5)cc34)[nH]c2c1 |
| 8% | 48% | 7.70 | 12% | 0% | 17% | 69% | 98% | 33% | Cc1ccc2cc(-c3n[nH]c4ccc(NC5CCNC5)cc34)[nH]c2c1 (stereo not drawn) |

— ChEMBL document CHEMBL1681705, “Optimisation of ITK inhibitors through successive iterative design cycles” (Bioorg Med Chem Lett, 2011)
